Assay results: ChEMBL document CHEMBL1150660, “Lignans isolated from valerian: identification and characterization of a new olivil derivative with partial agonistic activity at A(1) adenosine receptors” (J Nat Prod, 2002)
pEC50, pKi: −log10 of the molar value.

Tests used:
[1] = target: T1, Adenosine receptor A1 (Rattus norvegicus) (UniProt P25099); test: Displacement of [3H]CCPA from adenosine A1 receptor in rat brain cortical membrane at 100 uM by liquid scintillation counting; assay type: cell membranes
T1 sequence (whole entry): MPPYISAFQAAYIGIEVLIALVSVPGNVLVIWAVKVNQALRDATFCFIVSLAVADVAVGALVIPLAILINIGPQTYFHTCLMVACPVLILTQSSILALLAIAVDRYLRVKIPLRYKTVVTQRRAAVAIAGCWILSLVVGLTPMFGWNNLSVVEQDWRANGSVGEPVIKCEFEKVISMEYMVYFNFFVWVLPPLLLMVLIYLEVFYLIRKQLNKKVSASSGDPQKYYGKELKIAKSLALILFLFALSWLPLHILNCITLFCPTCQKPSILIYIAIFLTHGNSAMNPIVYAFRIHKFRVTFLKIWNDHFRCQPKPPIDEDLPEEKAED
How it was run: (§1)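 Rat cortical membranes (ca. 70 μg/mL protein), pretreated with 0.2 IU/mL adenosine deaminase, incubated with [3H]CCPA in 50 mM Tris-HCl pH 7.4 for 90 min at 25 °C. Nonspecific binding with 10 μM 2-chloroadenosine. GF/B filtration, scintillation counting.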

[2] = target: Adenosine receptor A2a (Rattus norvegicus) (UniProt P30543); test: Displacement of [3H]MSX-2 from A2A receptor in rat brain striatal membrane at 100 uM by liquid scintillation counting; assay type: cell membranes
How it was run: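 Rat striatal membranes (ca. 70 μg/mL protein), pretreated with 0.2 IU/mL adenosine deaminase, incubated with [3H]MSX-2 in 50 mM Tris-HCl pH 7.4 for 30 min at 25 °C. Nonspecific binding with 50 μM NECA. Filtration on GF/B filters presoaked in 0.3% polyethylenimine, scintillation counting. Percent inhibition at 100 μM, n = 3.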

[3] = target: T2, Adenosine receptor A1 (Rattus norvegicus, UniProt P25099); test: Displacement of [3H]CCPA from adenosine A1 receptor in rat brain cortical membrane by liquid scintillation counting; assay type: cell membranes; how it was run: as §1
T2 sequence (P25099 whole entry): T1 sequence (whole entry)

[4] = target: T3, Adenosine receptor A1 (Homo sapiens, UniProt P30542); test: Displacement [3H]DPCPX from of human adenosine A1 receptor expressed in CHO cells in presence of GTP; assay type: cell-based
T3 sequence (P30542 whole entry): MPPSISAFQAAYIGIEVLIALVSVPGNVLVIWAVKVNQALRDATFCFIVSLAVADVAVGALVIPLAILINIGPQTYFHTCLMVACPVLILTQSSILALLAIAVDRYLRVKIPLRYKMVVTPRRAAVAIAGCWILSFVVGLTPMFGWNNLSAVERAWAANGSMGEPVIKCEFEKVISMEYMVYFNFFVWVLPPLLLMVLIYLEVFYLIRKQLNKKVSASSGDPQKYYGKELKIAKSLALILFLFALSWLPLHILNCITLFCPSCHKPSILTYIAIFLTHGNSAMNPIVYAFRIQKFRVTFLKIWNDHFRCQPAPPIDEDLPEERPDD
How it was run: (§2)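 CHO-hA1 membranes (20 μg/mL protein), competition against [3H]DPCPX with or without 100 μM GTP. Incubation in 50 mM Tris-HCl pH 7.4, 90 min at 25 °C, after adenosine deaminase pretreatment. Nonspecific binding with 10 μM DPCPX. GF/B filtration, scintillation counting. Ki values for high- and low-affinity states taken from the biphasic curve without GTP.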

[5] = target: T3, Adenosine receptor A1; test: Displacement [3H]DPCPX from of human adenosine A1 receptor at high affinity state expressed in CHO cells; assay type: cell-based; how it was run: as §2
[6] = target: T3, Adenosine receptor A1; test: Displacement [3H]DPCPX from of human adenosine A1 receptor at low affinity state expressed in CHO cells; assay type: cell-based; how it was run: as §2
[7] = target: T2, Adenosine receptor A1; test: Agonist activity at adenosine A1 receptor in rat cortical membrane by [35S]GTPgammaS binding assay; assay type: functional, cell membranes
[8] = target: T1, Adenosine receptor A1 (Rattus norvegicus); test: Agonist activity at adenosine A1 receptor in rat cortical membrane by [35S]GTPgammaS binding assay relative to control; assay type: functional, cell membranes
How it was run: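 Rat cortical membranes (7 μg/tube) incubated 45 min at 25 °C with 0.1-0.5 nM [35S]GTPγS in 50 mM Tris-HCl pH 7.4 with 1 mM EDTA, 5 mM MgCl2, 1 mM DTT, 10 μM GDP, 100 mM NaCl, 2 IU/mL adenosine deaminase, 0.5% BSA. Nonspecific binding with 10 μM unlabeled GTPγS. Filtration, scintillation counting; stimulation expressed as percent of basal.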

[9] = species: Rattus norvegicus; test: Displacement of [3H]flunitrazepam from GABAA receptor in rat brain cortical membrane at 10 uM; assay type: cell membranes

Sequence of Adenosine receptor A2a (Rattus norvegicus) (P30543 whole entry): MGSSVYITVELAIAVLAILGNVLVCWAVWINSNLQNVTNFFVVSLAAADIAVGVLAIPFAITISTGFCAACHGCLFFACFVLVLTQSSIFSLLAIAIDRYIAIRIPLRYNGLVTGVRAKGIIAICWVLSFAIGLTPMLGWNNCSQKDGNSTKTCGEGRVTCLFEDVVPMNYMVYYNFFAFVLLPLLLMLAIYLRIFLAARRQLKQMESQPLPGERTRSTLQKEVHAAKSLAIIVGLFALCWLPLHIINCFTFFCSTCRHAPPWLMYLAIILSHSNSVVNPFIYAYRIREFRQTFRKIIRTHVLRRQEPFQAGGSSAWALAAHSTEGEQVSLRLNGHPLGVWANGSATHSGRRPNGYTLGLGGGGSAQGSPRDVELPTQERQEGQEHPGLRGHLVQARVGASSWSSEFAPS

SMILES	inhibition [1]	inhibition [2]	Activity [8]	other results
COc1cc([C@H]2OC[C@](O)(Cc3ccc(O[C@@H]4O[C@H](CO)[C@@H](O)[C@H](O)[C@H]4O)c(OC)c3)[C@]2(O)CO)ccc1O	29%	0%	–	–
COc1cc([C@H]2OC[C@H](Cc3ccc(O[C@@H]4O[C@H](CO)[C@@H](O)[C@H](O)[C@H]4O)c(OC)c3)[C@]2(O)CO)ccc1O	29%	11%	–	–
COc1cc([C@H]2OC[C@H]3[C@@H]2CO[C@@H]3c2ccc(O[C@@H]3O[C@H](CO)[C@@H](O)[C@H](O)[C@H]3O)c(OC)c2)ccc1O[C@@H]1O[C@H](CO)[C@@H](O)[C@H](O)[C@H]1O	–	–	–	Activity [9]: 23%
OC[C@H]1O[C@@H](n2cnc3c(NC4CCCC4)ncnc32)[C@H](O)[C@@H]1O	–	–	193%	–

Further lines, with some results ahead:

inhibition [1]	inhibition [2]	Activity [8]	SMILES	other results
80%	49%	126%	COc1cc([C@H]2OC[C@](O)(Cc3ccc(O[C@@H]4O[C@H](CO)[C@@H](O)[C@H](O)[C@H]4O)c(OC)c3)[C@@H]2COC[C@H]2O[C@@](CO)(O[C@H]3O[C@H](CO)[C@@H](O)[C@H](O)[C@H]3O)[C@@H](O)[C@@H]2O)ccc1O	pKi [3]: 5.28; pKi [4]: 4.51; pKi [5]: 7.59; pKi [6]: 4.63; pEC50 [7]: 5.40
–	58%	–	Cn1c(=O)c2c(ncn2C)n(C)c1=O	–
